Assay [1] concerns the target T1, Aminopeptidase N (Sus scrofa, UniProt P15145).
T1 sequence (P15145 whole entry): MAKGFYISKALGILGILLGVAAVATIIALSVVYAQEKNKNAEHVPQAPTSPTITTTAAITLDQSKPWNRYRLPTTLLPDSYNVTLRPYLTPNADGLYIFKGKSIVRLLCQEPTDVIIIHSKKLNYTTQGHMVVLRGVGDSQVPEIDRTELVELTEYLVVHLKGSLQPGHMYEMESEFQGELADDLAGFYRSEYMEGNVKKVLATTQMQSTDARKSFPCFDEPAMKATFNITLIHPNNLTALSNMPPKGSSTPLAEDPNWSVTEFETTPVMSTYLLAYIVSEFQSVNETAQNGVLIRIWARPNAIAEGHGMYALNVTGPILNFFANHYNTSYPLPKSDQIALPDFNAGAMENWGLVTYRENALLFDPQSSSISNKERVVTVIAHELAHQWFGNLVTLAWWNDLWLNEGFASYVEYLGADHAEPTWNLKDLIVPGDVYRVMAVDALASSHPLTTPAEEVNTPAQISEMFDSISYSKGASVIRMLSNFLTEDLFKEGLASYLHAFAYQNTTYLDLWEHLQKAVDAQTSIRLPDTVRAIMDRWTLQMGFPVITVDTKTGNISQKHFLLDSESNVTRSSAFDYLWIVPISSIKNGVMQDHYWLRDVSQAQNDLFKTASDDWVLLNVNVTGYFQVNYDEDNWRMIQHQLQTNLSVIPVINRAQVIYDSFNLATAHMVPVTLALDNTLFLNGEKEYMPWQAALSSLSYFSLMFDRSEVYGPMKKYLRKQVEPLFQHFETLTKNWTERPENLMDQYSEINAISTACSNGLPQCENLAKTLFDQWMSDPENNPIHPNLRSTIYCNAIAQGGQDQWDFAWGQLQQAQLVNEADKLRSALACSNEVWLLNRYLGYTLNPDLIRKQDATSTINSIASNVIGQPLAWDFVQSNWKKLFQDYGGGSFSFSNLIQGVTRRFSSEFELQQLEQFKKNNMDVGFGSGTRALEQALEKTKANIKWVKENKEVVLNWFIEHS
As to the kind of experiment: Inhibition of pig kidney APN using L-Leu-p-nitroanilide as substrate incubated for 5 mins prior to substrate addition measured after 30 mins by UV/VIS spectrophotometry. The essentials: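 Porcine kidney microsomal APN, 6 μg/mL final, in 50 mM PBS pH 7.2 with 0.5% DMSO final. Inhibitor and enzyme preincubated 5 min at room temperature. Percent inhibition from control and zero-setting OD; IC50 calculated.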

The target of assay [2] is Aminopeptidase N (Homo sapiens, UniProt P15144). Kind of assay: Inhibition of APN in human ES2 cell surface using L-Leu-p-nitroanilide as substrate incubated for 5 mins prior to substrate addition measured after 1 hr by UV/VIS spectrophotometry. The procedure, abridged:
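Enzyme source: intact ES-2 cells, 2 × 10^5 per well, in 10 mM PBS pH 7.4 with 0.1% DMSO final. Inhibitors preincubated with cells 5 min at room temperature. L-Leu-p-nitroanilide then added, 1 h at 37 °C. Inhibition from control and zero-setting OD; IC50 calculated; mean ± SD of three assays.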

Assay [3] addresses 72 kDa type IV collagenase (Homo sapiens, UniProt P08253). Kind of assay: Inhibition of recombinant MMP2 using succinylated gelatin as substrate incubated for 10 mins prior to substrate addition measured after 1 hr by UV/VIS spectrophotometry. The procedure, abridged:
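Recombinant MMP-2 and compound, both in 50 mM sodium borate pH 8.5, held 10 min at 37 °C. Succinylated gelatin then added for 60 min at 37 °C. Free amines developed with 0.03% picrylsulfonic acid, 20 min at room temperature, read at 450 nm. Inhibition from control and zero-setting OD; IC50 calculated; three assays, SD <10% of means.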

The nature of assay [4]: Antiproliferative activity against human ES2 cells after 48 hrs by MTT assay. Format: functional, cell-based. The following applies: ES-2, 48 h. The essentials: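 ES-2 cells grown in RPMI-1640 with 10% FBS, seeded 8000 per well and left to adhere 10 h. Compounds then added at a range of concentrations in the same medium with 0.1% DMSO, 48 h at 37 °C in CO2. MTT added for 4 h; formazan dissolved in DMSO, read at 590 nm. Inhibition from control and zero-setting OD; IC50 calculated; three assays.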

The subject of assay [5] is ES2. As to the kind of experiment: Antimetastatic activity against human ES2 cells assessed as inhibition of migration through transwell chamber without matrigel coating at 100 ug/mL after 3 hrs by crystal voilet staining. It counts as functional, cell-based. The essentials:
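Uncoated transwell inserts. Upper chamber holds compound at 100 µg/mL in RPMI-1640 with 1% FBS, 0.1% DMSO final, plus ES-2 cells (60000 per well). Migration 3 h at 37 °C in CO2. Upper-side cells swabbed away; migrated cells fixed and stained with 0.1% crystal violet, extracted with 33% acetic acid, read at 595 nm. Rate uses treated, control and blank OD. Repeated ≥3 times in triplicate.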

Assay [6] can be described thus: Antimetastatic activity against human ES2 cells assessed as inhibition of invasion through transwell chamber with matrigel coating at 10 to 100 ug/mL after 8 hrs by crystal voilet staining relative to control. Format: functional. The procedure, abridged: (§1)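 ES-2 cells (100,000 per insert) in RPMI-1640 with 1% FBS placed on Matrigel inserts rehydrated 2 h; lower chamber RPMI-1640 with 10% FBS. Compound at 10 and 100 μg/mL with 0.1% DMSO final added to upper chamber. Invasion 8 h at 37 °C in CO2. Non-invading cells swabbed off; remaining cells fixed and crystal-violet stained, counted in five random ×100 fields per insert. At least three experiments, triplicates.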

For assay [7], the system named is ES2. Kind of assay: Antimetastatic activity against human ES2 cells assessed as inhibition of invasion through transwell chamber with matrigel coating after 8 hrs by crystal voilet staining. It counts as functional, cell-based. The procedure, abridged:
as §1

Here are results for 26 molecules from ChEMBL document CHEMBL2034854, “Design, synthesis and biological evaluation of novel amino acid ureido derivatives as aminopeptidase N/CD13 inhibitors” (Bioorg Med Chem, 2012).

Molecules are shown by their SMILES. Active and inactive are the calls of the source. The rule behind the calls is not given here.

72 kDa type IV collagenase, sequence (P08253 whole entry): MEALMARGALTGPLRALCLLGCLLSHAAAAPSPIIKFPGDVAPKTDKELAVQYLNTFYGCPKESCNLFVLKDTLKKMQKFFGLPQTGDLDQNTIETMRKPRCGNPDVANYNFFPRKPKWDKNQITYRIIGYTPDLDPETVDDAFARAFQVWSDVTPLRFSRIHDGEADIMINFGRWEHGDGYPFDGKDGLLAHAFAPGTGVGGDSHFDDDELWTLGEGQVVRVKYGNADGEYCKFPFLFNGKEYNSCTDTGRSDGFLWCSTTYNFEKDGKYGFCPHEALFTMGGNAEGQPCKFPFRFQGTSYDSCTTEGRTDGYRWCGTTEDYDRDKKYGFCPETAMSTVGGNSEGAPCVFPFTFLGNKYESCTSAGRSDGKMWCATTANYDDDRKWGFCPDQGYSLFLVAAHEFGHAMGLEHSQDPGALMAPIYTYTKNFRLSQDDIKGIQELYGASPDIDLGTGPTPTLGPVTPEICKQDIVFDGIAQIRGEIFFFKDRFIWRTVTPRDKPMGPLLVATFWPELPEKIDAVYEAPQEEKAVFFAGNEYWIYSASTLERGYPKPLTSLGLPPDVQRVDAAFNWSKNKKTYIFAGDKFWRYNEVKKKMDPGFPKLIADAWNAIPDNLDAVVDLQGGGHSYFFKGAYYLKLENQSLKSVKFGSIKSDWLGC
Aminopeptidase N (Homo sapiens, UniProt P15144), sequence (P15144 whole entry): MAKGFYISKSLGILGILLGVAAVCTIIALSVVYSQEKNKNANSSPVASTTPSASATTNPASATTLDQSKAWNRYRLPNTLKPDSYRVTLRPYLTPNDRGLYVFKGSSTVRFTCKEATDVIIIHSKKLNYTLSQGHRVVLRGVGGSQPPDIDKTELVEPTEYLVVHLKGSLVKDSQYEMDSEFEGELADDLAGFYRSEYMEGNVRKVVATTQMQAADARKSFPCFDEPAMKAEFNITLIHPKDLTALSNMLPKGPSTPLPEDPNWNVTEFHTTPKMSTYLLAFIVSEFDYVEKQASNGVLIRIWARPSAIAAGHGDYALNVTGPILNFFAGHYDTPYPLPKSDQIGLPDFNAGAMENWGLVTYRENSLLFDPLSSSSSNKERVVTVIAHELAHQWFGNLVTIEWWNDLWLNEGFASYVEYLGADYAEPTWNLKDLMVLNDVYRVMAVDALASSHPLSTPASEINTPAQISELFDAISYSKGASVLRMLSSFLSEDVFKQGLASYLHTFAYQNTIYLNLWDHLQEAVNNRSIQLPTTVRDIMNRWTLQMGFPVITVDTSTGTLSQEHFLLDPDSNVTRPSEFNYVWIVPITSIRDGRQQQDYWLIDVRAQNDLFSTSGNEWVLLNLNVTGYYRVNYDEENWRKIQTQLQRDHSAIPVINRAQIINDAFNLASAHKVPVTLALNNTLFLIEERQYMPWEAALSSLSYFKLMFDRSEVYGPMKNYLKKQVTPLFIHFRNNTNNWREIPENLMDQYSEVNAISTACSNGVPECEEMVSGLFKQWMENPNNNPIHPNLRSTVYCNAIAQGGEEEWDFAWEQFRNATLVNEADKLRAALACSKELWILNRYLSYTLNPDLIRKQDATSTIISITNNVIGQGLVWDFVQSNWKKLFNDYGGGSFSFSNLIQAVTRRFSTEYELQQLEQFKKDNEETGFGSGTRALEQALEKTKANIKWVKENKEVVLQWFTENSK

In turn, `CSCC[C@H](NC(=O)NCCc1ccccc1)C(=O)NO` had an IC50 on Aminopeptidase N [1] of over 100 µM.

Molecule `O=C(CNC(=O)NCc1ccccc1)NO` showed an IC50 against Aminopeptidase N [1] of 32 µM.

As to `CC(C)C[C@H](NC(=O)OCc1ccccc1)C(=O)NO`, the concentration for half-maximal inhibition (IC50) against Aminopeptidase N [1] is 9.1 µM.

Regarding `CSCC[C@H](NC(=O)NCc1ccccc1)C(=O)NO`, the IC50 is 3.8 µM against Aminopeptidase N [1], 22 µM at Aminopeptidase N [2], over 500 µM in assay [3] and over 1000 µM in assay [4].

As to `CC(C)C[C@H](NC(=O)[C@@H](O)[C@H](N)Cc1ccccc1)C(=O)O` [UBENIMEX], 490 µM corresponded to half-maximal inhibition in assay [4] (IC50).

On to `CC(C)C[C@H](NC(=O)NC1CCCCC1)C(=O)NO`, for which the IC50 against Aminopeptidase N [1] is over 100 µM.

Take `CC[C@H](C)[C@H](NC(=O)NCc1ccccc1)C(=O)NO`: the IC50 against Aminopeptidase N [1] is 4.1 µM; on Aminopeptidase N [2], 39 µM; in assay [3] it was over 500 µM; in assay [4], 770 µM. The inhibition result in the assay on ES2 [5] is “inactive”.

With `O=C(N[C@@H](Cc1ccccc1)C(=O)NO)N[C@@H](Cc1ccccc1)C(=O)NO`, the IC50 against Aminopeptidase N [1] was over 100 µM.

`C[C@H](NC(=O)NCCc1ccccc1)C(=O)NO` gave an IC50 against Aminopeptidase N [1] of 21 µM.

With `CC(C)C[C@H](NC(=O)OCCc1ccccc1)C(=O)NO`, it took 18 µM to reach half-maximal inhibition against Aminopeptidase N [1] (IC50).

Take `CC(C)[C@H](NC(=O)NCCc1ccccc1)C(=O)NO`: the IC50 at Aminopeptidase N [1] was over 100 µM.

On Aminopeptidase N [1], `C[C@H](NC(=O)NC(C)(C)C)C(=O)NO` displayed an IC50 of over 100 µM.

For `CC(C)C[C@H](NC(=O)NCCc1ccccc1)C(=O)NO`, the IC50 is 1.1 µM against Aminopeptidase N [1], 5.1 µM against Aminopeptidase N [2], over 500 µM in assay [3] and 96 µM in assay [4]. Besides, the inhibition entry in the assay with ES2 [5] was “inactive”. In addition, the “inhibition (INH)” value in assay [6] came to 55%. Also, the inhibition result in the assay on ES2 [7] is “Dose-dependent effect”.

`CC(C)[C@H](NC(=O)NC(C)(C)C)C(=O)NO` displayed a half-maximal inhibitory concentration (IC50) against Aminopeptidase N [1] of over 100 µM.

Molecule `O=C(CNC(=O)NCCc1ccccc1)NO` showed an IC50 on Aminopeptidase N [1] of 52 µM.

Regarding `CC(C)[C@H](NC(=O)NCc1ccccc1)C(=O)NO`, half-maximal inhibition against Aminopeptidase N [1] (IC50) was put at 17 µM.

As to `CC[C@H](C)[C@H](NC(=O)NCCc1ccccc1)C(=O)NO`, at Aminopeptidase N [1], the IC50 was over 100 µM.

In turn, `O=C(NCCc1ccccc1)N[C@@H](Cc1ccccc1)C(=O)NO` had an IC50 against Aminopeptidase N [1] of 6.5 µM.

As to `CC(C)C[C@H](NC(=O)N[C@@H](CC(C)C)C(=O)NO)C(=O)NO`, on Aminopeptidase N [1], the concentration for half-maximal inhibition (IC50) is over 100 µM.

`C[C@H](NC(=O)NCc1ccccc1)C(=O)NO` came in with an IC50 against Aminopeptidase N [1] of 21 µM.

`CSCC[C@H](NC(=O)NC(C)(C)C)C(=O)NO`: the IC50 at Aminopeptidase N [1] was over 100 µM.

Turning to `CC(C)(C)NC(=O)NCC(=O)NO`, the half-inhibitory concentration (IC50) at Aminopeptidase N [1] was over 100 µM.

`CC(C)C[C@H](NC(=O)NC(C)(C)C)C(=O)NO` returned a concentration for half-maximal inhibition (IC50) at Aminopeptidase N [1] of over 100 µM.

The molecule `CC[C@H](C)[C@H](NC(=O)NC(C)(C)C)C(=O)NO` yielded an IC50 at Aminopeptidase N [1] of over 100 µM.

At Aminopeptidase N [1], `CC(C)(C)NC(=O)N[C@@H](Cc1ccccc1)C(=O)NO` yielded an IC50 of over 100 µM.

Take `O=C(NCc1ccccc1)N[C@@H](Cc1ccccc1)C(=O)NO`: the IC50 was 5.6 µM against Aminopeptidase N [1], 16 µM against Aminopeptidase N [2], over 500 µM in assay [3] and 510 µM in assay [4]. Moreover, in the assay on ES2 [5], the inhibition entry was “inactive”.

As a reminder, the IC50 is the midpoint of a concentration-inhibition curve.
